Compound activity deposited in PubChem BioAssay by several laboratories.
Rows were chosen to be rich in hits. Some 5.4% of all compounds tested hit in one or more screens of this group.
SKKanGAS inh: blocks kanamycin growth of S. pyogenes SKKanGAS strain; hit rate 1.3% among 300,000; inhibition, % at 7.5 µM; BacTiter-Glo, 6 h;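 active = mean replicate score, as percent of positive control median, at least 50; inconclusive = mean below 50 but one replicate at or above 50; inactive = mean and every replicate below 50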;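 also: strain carries kanamycin resistance gene driven by streptokinase promoter and grows in 40 µg/ml kanamycin; loss of luminescence reflects streptokinase promoter inhibition or plain growth inhibition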
aSyn 5UTR inh: 5' untranslated region of α-synuclein, MLPCN primary screen; alpha-synuclein 5'UTR reporter, inhibitor activity; inhibition, % (tested at 7.5 µM); hit rate 0.82% among 300,000; AID 1813; in the data active = inhibition above about 60%; inconclusive = no clear call, values can overlap the other calls;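 also: H4 neuroglioblastoma cells stably carrying SNCA 5'UTR luciferase fusion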
CSC inhib: blocks cancer stem cells. cancer stem cell-like cells viability, luminescence. inhibition, % at 7.5 µM. hit rate 1.1% among 300,000; in the data active = inhibition above about 75%; inconclusive = no clear call, values can overlap the other calls; tested in HMLE shEcad cells
Mdm2-MdmX inh: inhibitors of human Mdm2/MdmX interaction; O15151+Q00987; SaOS-2 split-luciferase Mdm2/MdmX complementation, luminescence; inhibition, % at 8 µM; hit rate 3% among 330,000;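 active = inhibition of at least 50% at 8 µM in the primary screen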
Target sequence (O15151 whole entry, looked up): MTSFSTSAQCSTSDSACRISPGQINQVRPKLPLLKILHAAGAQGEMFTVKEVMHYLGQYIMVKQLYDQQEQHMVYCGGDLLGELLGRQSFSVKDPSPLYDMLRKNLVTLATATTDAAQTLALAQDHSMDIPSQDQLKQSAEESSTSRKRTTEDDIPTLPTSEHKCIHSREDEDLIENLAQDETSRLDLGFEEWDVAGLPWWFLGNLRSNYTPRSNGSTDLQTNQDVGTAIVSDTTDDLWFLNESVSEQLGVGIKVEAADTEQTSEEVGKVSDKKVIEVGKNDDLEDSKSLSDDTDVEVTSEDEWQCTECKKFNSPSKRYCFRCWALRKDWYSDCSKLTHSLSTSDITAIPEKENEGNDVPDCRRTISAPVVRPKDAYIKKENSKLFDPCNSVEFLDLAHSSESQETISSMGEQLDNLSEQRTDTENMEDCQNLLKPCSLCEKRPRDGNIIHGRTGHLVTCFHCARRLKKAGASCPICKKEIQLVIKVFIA
Target sequence (Q00987 whole entry, looked up): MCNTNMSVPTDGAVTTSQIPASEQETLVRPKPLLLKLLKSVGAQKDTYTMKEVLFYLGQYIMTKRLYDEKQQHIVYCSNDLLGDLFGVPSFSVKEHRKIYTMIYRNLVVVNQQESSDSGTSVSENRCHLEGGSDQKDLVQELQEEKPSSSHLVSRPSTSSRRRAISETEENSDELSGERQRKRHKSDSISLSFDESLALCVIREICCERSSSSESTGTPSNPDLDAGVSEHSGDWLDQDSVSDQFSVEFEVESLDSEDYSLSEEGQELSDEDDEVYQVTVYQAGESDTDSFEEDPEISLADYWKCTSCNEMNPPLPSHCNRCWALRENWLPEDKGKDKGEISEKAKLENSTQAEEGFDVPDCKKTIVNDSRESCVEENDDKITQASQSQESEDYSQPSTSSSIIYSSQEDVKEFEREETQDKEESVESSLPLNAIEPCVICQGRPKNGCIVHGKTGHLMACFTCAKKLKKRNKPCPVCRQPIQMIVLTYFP
T cruzi inh: blocks replication of Trypanosoma cruzi | T. cruzi beta-gal in NIH3T3, luminescence, 90 h | inhibition, % (concentration not given with the values) | hit rate 1.4% among 300,000 | AID 1885;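 active = mean inhibition across valid replicates above about 55%, limit read from the data; inconclusive = mean below that limit but half or more replicates reach it; inactive = mean below it, under half of replicates reach it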;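 also: signal also drops with host cell toxicity which is not excluded here; higher percent means less beta-gal luminescence so fewer parasites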
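Assay system: NIH/3T3 fibroblasts plus reporter T. cruzi. Amount: NIH/3T3 cells, 5,000 per well. Buffer or medium: DMEM, 2% fetal bovine serum. Doses: compound pinned at 50 nL/well, DMSO. Schedule: ≥90 h infection period, 3 h prior cell attachment. Signal: luminescent β-galactosidase signal after 60 min lysis. Read-out: parasite load inhibition, %.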
Mdm2 MdmX conf: human Mdm2/MdmX binding inhibition, confirmed; hit rate 55% among 10,000; inhibition, % at 8 µM; luminescent assay; shares compounds with Mdm2-MdmX inh; AID 489028; in the data active = inhibition above about 40%
FLuc counter: counter-screen for Mdm2/MdmX inhibitors: full-length luciferase; SaOS-2 full-length luciferase counterscreen, luminescence; inhibition, % at 8 µM; shares compounds with Mdm2-MdmX inh; hit rate 77% among 6,200;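 active = mean inhibition at 8 µM reaching about 37%, which flags the compound as non-specific, limit read from the data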;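 also: p53-null SaOS-2 cells with luciferase driven by a doxycycline-inducible promoter; compound on cells about two nights before reading with doxycycline added after day one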
A number is an active result; i = inactive; ? = inconclusive; nt = no result shown.

SMILES | SKKanGAS inh | aSyn 5UTR inh | CSC inhib | Mdm2-MdmX inh | T cruzi inh | Mdm2 MdmX conf | FLuc counter
COc1ccccc1N=Nc1ccc(O)c2ncccc12 | 94 | i | i | 68 | i | i | 92
CC1=CC(=O)C(C(C)C)=C/C1=N/OS(=O)(=O)c1ccccc1 | i | i | ? | 100.2 | i | i | 42.0
Cc1nc(N)nc(N)c1CCCc1ccc(Cl)c(Cl)c1 | 109 | 92 | i | 68 | 62 | 57 | 50
Cc1cc(C)n(-c2ccc3cccc(NS(C)(=O)=O)c3n2)n1 | i | 90 | 87 | 74 | 60 | 44 | i
Cc1ccc2c(c1)C1CN(C)CCC1N2C(=O)COc1ccc(N(C)C(=O)C(C)(C)C)cc1 (stereo not given) | i | i | i | i | i | nt | nt
Cc1oc(-c2ccccc2)nc1C(=O)O | i | i | i | 77.0 | i | i | nt
CCOc1ccc(N(C(=O)/C=C/C(=O)Nc2cc(C)on2)C(C(=O)NC2CCCC2)c2ccccc2C)cc1 (stereo not given) | i | i | nt | 81 | i | 77 | i
CCc1sc(C(=O)Nc2cccc(-n3cnnn3)c2)cc1C | nt | nt | nt | i | nt | nt | nt
CC(=O)Nc1ccc(SCCN2CC[C@@H](C)CCC2=O)cc1 | nt | nt | i | i | nt | nt | nt
Cc1ccc(CNC(=O)CN2C(=O)COc3ccc(S(=O)(=O)N4CCCCC4)cc32)o1 | i | i | i | i | i | nt | nt
Cc1c(CN(C)C)c2c(n1Cc1ccccc1)C(=O)c1ccc(Br)cc1-2 | i | i | i | 77 | i | 61 | i
COc1cc(/C=C(\C#N)c2nc(-c3cc4ccccc4oc3=O)cs2)ccc1O | i | i | i | 58.1 | i | i | nt
CCN(CC)Cc1c(O)ccc2c([N+](=O)[O-])c(C)n(-c3ccc(OC)cc3)c12 | i | i | i | 70.6 | i | 82.3 | 50.9
O=C(Nc1nc2ccccc2n1CCOc1ccccc1)c1ccco1 | 77.1 | i | nt | 52.9 | i | i | nt
Cc1[nH]nc(-c2ccc(O)cc2O)c1Oc1ccccc1 | i | i | i | i | i | nt | nt
CCCN(CC(=O)Nc1ccccc1C)C(=O)COc1c(C)cccc1C | nt | nt | nt | i | nt | nt | nt
CCOc1ccc2ccccc2c1/C=N/NC(=O)c1ccncc1 | i | i | i | i | i | nt | nt
O=C(Nc1nc(-c2ccccn2)cs1)c1ccc(S(=O)(=O)N2CCCCC2)cc1 | 84 | i | 99 | 88 | i | 90 | i
CC(=O)Nc1ccccc1NC(=O)c1cc(C)ccc1C | i | i | i | i | i | nt | nt
CC1CCCCC1NC(=O)COC(=O)c1ccc2c(c1)OCCO2 (stereo not given) | nt | nt | nt | i | nt | nt | nt
COc1ccc(C2CC(=O)N(C)c3ccccc3S2)cc1OC (stereo not given) | i | i | i | 53.4 | i | i | nt
O=C(COC(=O)/C=C/c1cccc(C(F)(F)F)c1)NC(=O)NCc1ccco1 | nt | nt | i | i | nt | nt | nt
Cc1nn(C)cc1S(=O)(=O)Nc1cccc(Cl)c1 | i | i | i | i | i | nt | nt
COc1ccc(CCNc2c3ccccc3nc3ccccc23)cc1OC | i | i | i | 50 | i | i | nt
O=C1c2ccccc2C(=O)c2c(NCCCN(CCO)CCO)cccc21 | i | i | nt | i | ? | nt | nt
SMILES | SKKanGAS inh | aSyn 5UTR inh | CSC inhib | Mdm2-MdmX inh | T cruzi inh | Mdm2 MdmX conf | FLuc counter
CC(=O)Nc1ccc(C(=O)OCC(=O)c2cccc([N+](=O)[O-])c2)cc1 | i | i | i | i | i | nt | nt
Cc1ccnc(NC(=O)CN(C)S(=O)(=O)c2cccc3nsnc23)c1 | i | i | i | i | i | nt | nt
CCOC(=O)C1=NN(C(=O)c2ccco2)C2(CC2)C1 | i | i | i | i | i | nt | nt
COc1ccccc1C/C(N)=N/OC(=O)c1ccc2c(c1)OCO2 | i | i | i | 78 | i | 41 | 70
O=Nc1c(O)n(Cc2c(Cl)cccc2Cl)c2ccccc12 | i | i | i | 51.6 | i | i | nt
Cc1ccc(NC(=O)c2ccc(NS(=O)(=O)c3ccc4[nH]c(=O)[nH]c4c3)cc2)nc1 | i | i | i | i | i | nt | nt
CCCN(CCC)CCNC(=O)C1CCN(Cc2nc(-c3ccc(Cl)cc3)oc2C)CC1 | i | i | i | 88 | 73 | 79 | i
